Assay results collected from several papers.
Effect on: enzyme activity
Action: inhibitor
FGFR1: Fibroblast growth factor receptor 1 (FGFR1, Homo sapiens, UniProt P11362)

| Compound | target | assay | setting | remaining activity |
| --- | --- | --- | --- | --- |
| O=C(Nc1cnn(-c2csc(C(=O)NC3COC3)c2)c1)Nc1c(F)cccc1Cl | FGFR1 | – | 5 µM | 91.4% |
| CC(C)(C)c1nc(-c2cccc(NS(=O)(=O)c3c(F)cccc3F)c2F)c(-c2ccnc(N)n2)s1 | FGFR1 | radiometric | 1 µM | 89% |
| CCN(CC)c1ccc(C2=NNC(=O)CC2C)cc1[N+](=O)[O-] (stereo not drawn) | FGFR1 | – | 10 µM | 90% |
| Nc1nc(NC2CCCCC2)sc1C(=O)c1ccccc1 | FGFR1 | – | 10 µM | 97% |
| CCCOc1ccc(OC)c(F)c1C(=O)c1ccc(C(=O)N[C@@H]2CNC[C@H]2NC(=O)c2ccc3[nH]ncc3c2)cc1 | Fibroblast growth factor receptor 1 (FGFR1, Homo sapiens, UniProt P11362, V561M) | – | 10 µM | 23% |
| Cc1cnc(NC2CCOCC2)nc1-n1cnc(C(=O)NC(CN)c2cc(F)cc(Cl)c2)c1 (stereo not drawn) | FGFR1 | radiometric | 1 µM | 118% |
| FC(F)c1nc2ccccc2n1-c1nc(N2CCOCC2)nc(N2CCOCC2)n1 | FGFR1 | – | 10 µM | 102% |
| O=C(Nc1cnn(-c2csc(C(=O)NC3COC3)c2)c1)Nc1ccccc1Cl | FGFR1 | – | 5 µM | 95.9% |
| Cc1[nH]c(/C=C2\C(=O)Nc3ccc(F)cc32)c(C)c1C(=O)N[C@H]1CCN(C(=O)N(C)C)C1 | FGFR1 | – | 0.1 µM | 122% |
| COc1cc(Nc2cnc(C#N)c(O[C@H](C)CN(C)C)n2)ncc1-c1cnn(C)c1 | FGFR1 | radiometric | 1 µM | 107% |
| CCN(CC)CCNC(=O)c1c(C)[nH]c(/C=C2\C(=O)Nc3ccc(F)cc32)c1C | FGFR1 | – | 0.1 µM | 79% |
| CC(C)(O)[C@H]1CC[C@H](Nc2ccc3ncc(-c4cccc(C(F)(F)F)c4)n3n2)CC1 | FGFR1 | – | 1 µM | 97% |
